Test [1] concerns Plasmodium falciparum. Briefly: Antiplasmodial activity against chloroquine and pyrimethamine-resistant Plasmodium falciparum K1 in erythrocytes by [3H]hypoxanthine uptake. Type of test: functional, organism-based.
The subject of test [2] is Trypanosoma cruzi. Briefly: Antitrypanosomal activity against Trypanosoma cruzi in rat L6 cells. Type of test: functional, organism-based.
Test [3] relates to Trypanosoma brucei rhodesiense. The test is described as follows: Antitrypanosomal activity against Trypanosoma brucei rhodesiense. The format is functional, organism-based.
Test [4] deals with L6. The test is described as follows: Cytotoxicity against rat L6 cells. The format is cell-based. Summed up:
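Rat skeletal myoblast (L-6) line; cytotoxicity values reported in µg/mL.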

In brackets after ≈: the same amount, converted by molar mass.

What is called IC50 is the midpoint of a concentration-inhibition curve. Low readings indicate greater potency in that assay, high ones weaker potency in that assay. With `COc1cc(C)c(-c2ccc3cc(C)nc(C)c3c2O)c2cccc(O)c12` [ENT-DIONCOPHYLLEINE A], the concentration for half-maximal inhibition (IC50) in test [1] was found to be 3.1 µg/mL (≈ 8.62 µM); in test [2], 21.8 µg/mL (≈ 60.7 µM); in test [3], 1.4 µg/mL (≈ 3.9 µM); in test [4], 20.6 µg/mL (≈ 57.3 µM).

For the compound `COc1cccc2c(-c3ccc4cc(C)nc(C)c4c3O)c(C)cc(OC)c12`, the IC50 was found to be 3.9 µg/mL (≈ 10.4 µM) in test [1], 54 µg/mL (≈ 145 µM) in test [2] and 5.6 µg/mL (≈ 15 µM) in test [3].

`O=C(Cn1ccnc1[N+](=O)[O-])NCc1ccccc1` [BENZNIDAZOLE] yielded an IC50 in test [2] of 0.55 µg/mL (≈ 2.11 µM).

For `COc1ccc(-c2ccc3cc(C)nc(C)c3c2O)c2cc(C)cc(OC)c12` [DIONCOPHYLLEINE D], the half-maximal inhibitory concentration (IC50) in test [1] is 0.5 µg/mL (≈ 1.34 µM); in test [2] it was 24.3 µg/mL (≈ 65.1 µM); in test [3], 4.7 µg/mL (≈ 12.6 µM).

Source of the values: ChEMBL document CHEMBL1158754, “ent-Dioncophylleine A and related dehydrogenated naphthylisoquinoline alkaloids, the first Asian dioncophyllaceae-type alkaloids, from the "new"plant species Ancistrocladus benomensis” (J Nat Prod, 2005).
